# Experimental data as given in ChEMBL document CHEMBL4152188, “Design, synthesis and biological evaluation of C(4) substituted monobactams as antibacterial agents against multidrug-resistant Gram-negative bacteria” (Eur J Med Chem, 2018).
# Experiments:
# Type in all cases: functional
# Escherichia coli [1] = assay: Antibacterial activity against extended-spectrum beta-lactamase producing Escherichia coli isolate 212648 after 18 hrs by CLSI broth microdilution method; conditions: isolate 212648, 18 h
# Escherichia coli [2] = assay: Selectivity index, ratio of MIC for against extended-spectrum beta-lactamase producing Escherichia coli isolate 208687 to MIC for extended-spectrum beta-lactamase producing Escherichia coli isolate 208687 in presence of BPL
# Escherichia coli [3] = assay: Antibacterial activity against Escherichia coli isolate 210737 after 18 hrs by CLSI broth microdilution method; conditions: isolate 210737, 18 h
# Escherichia coli [4] = assay: Antibacterial activity against extended-spectrum beta-lactamase producing Escherichia coli isolate 208687 after 18 hrs by CLSI broth microdilution method; conditions: isolate 208687, 18 h
# Escherichia coli [5] = assay: Antibacterial activity against extended-spectrum beta-lactamase producing Escherichia coli isolate 208687 after 18 hrs in presence of BPL by CLSI broth microdilution method; conditions: isolate 208687, 18 h
# Outline: (§1)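 CLSI broth microdilution against clinical isolates (ESBL E. coli, KPC-2 MDR K. pneumoniae, IMP-4 MDR P. aeruginosa; five per species). Iron limitation: Mueller-Hinton broth supplemented with 16 mg/liter 2,2'-bipyridyl to complex iron and induce iron uptake systems. Read-out: MIC.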
# Escherichia coli [6] = assay: Antibacterial activity against Escherichia coli isolate 210737 after 18 hrs in presence of BPL by CLSI broth microdilution method; conditions: isolate 210737, 18 h; outline: as §1
# Escherichia coli [7] = assay: Selectivity index, ratio of MIC for against Escherichia coli isolate 210737 to MIC for Escherichia coli isolate 210737 in presence of BPL
# Escherichia coli [8] = assay: Antibacterial activity against extended-spectrum beta-lactamase producing Escherichia coli isolate 212648 after 18 hrs in presence of BPL by CLSI broth microdilution method; conditions: isolate 212648, 18 h; outline: as §1
# Escherichia coli [9] = assay: Selectivity index, ratio of MIC for against extended-spectrum beta-lactamase producing Escherichia coli isolate 212648 to MIC for extended-spectrum beta-lactamase producing Escherichia coli isolate 212648 in presence of BPL
# Escherichia coli [10] = assay: Antibacterial activity against extended-spectrum beta-lactamase producing Escherichia coli isolate 209285 after 18 hrs by CLSI broth microdilution method; conditions: isolate 209285, 18 h
# Escherichia coli [11] = assay: Antibacterial activity against extended-spectrum beta-lactamase producing Escherichia coli isolate 209285 after 18 hrs in presence of BPL by CLSI broth microdilution method; conditions: isolate 209285, 18 h; outline: as §1
# Escherichia coli [12] = assay: Selectivity index, ratio of MIC for against extended-spectrum beta-lactamase producing Escherichia coli isolate 209285 to MIC for extended-spectrum beta-lactamase producing Escherichia coli isolate 209285 in presence of BPL
# Escherichia coli [13] = assay: Antibacterial activity against extended-spectrum beta-lactamase producing Escherichia coli isolate 106342 after 18 hrs by CLSI broth microdilution method; conditions: isolate 106342, 18 h
# Escherichia coli [14] = assay: Antibacterial activity against extended-spectrum beta-lactamase producing Escherichia coli isolate 106342 after 18 hrs in presence of BPL by CLSI broth microdilution method; conditions: isolate 106342, 18 h; outline: as §1
# Escherichia coli [15] = assay: Selectivity index, ratio of MIC for against extended-spectrum beta-lactamase producing Escherichia coli isolate 106342 to MIC for extended-spectrum beta-lactamase producing Escherichia coli isolate 106342 in presence of BPL
# Klebsiella pneumoniae [16] = assay: Antibacterial activity against KPC-2 producing Klebsiella pneumoniae isolate 212423 after 18 hrs by CLSI broth microdilution method; conditions: isolate 212423, 18 h
# Klebsiella pneumoniae [17] = assay: Antibacterial activity against KPC-2 producing Klebsiella pneumoniae isolate 212423 after 18 hrs in presence of BPL by CLSI broth microdilution method; conditions: isolate 212423, 18 h; outline: as §1
# Klebsiella pneumoniae [18] = assay: Selectivity index, ratio of MIC for against KPC-2 producing Klebsiella pneumoniae isolate 212423 to MIC for against KPC-2 producing Klebsiella pneumoniae isolate 212423 in presence of BPL
# Klebsiella pneumoniae [19] = assay: Antibacterial activity against KPC-2 producing Klebsiella pneumoniae isolate 209632 after 18 hrs by CLSI broth microdilution method; conditions: isolate 209632, 18 h
# Klebsiella pneumoniae [20] = assay: Antibacterial activity against KPC-2 producing Klebsiella pneumoniae isolate 209632 after 18 hrs in presence of BPL by CLSI broth microdilution method; conditions: isolate 209632, 18 h; outline: as §1
# Klebsiella pneumoniae [21] = assay: Selectivity index, ratio of MIC for against KPC-2 producing Klebsiella pneumoniae isolate 209632 to MIC for against KPC-2 producing Klebsiella pneumoniae isolate 209632 in presence of BPL
# Klebsiella pneumoniae [22] = assay: Antibacterial activity against KPC-2 producing Klebsiella pneumoniae isolate 209735 after 18 hrs by CLSI broth microdilution method; conditions: isolate 209735, 18 h
# Klebsiella pneumoniae [23] = assay: Antibacterial activity against KPC-2 producing Klebsiella pneumoniae isolate 209735 after 18 hrs in presence of BPL by CLSI broth microdilution method; conditions: isolate 209735, 18 h; outline: as §1
# Klebsiella pneumoniae [24] = assay: Selectivity index, ratio of MIC for against KPC-2 producing Klebsiella pneumoniae isolate 209735 to MIC for against KPC-2 producing Klebsiella pneumoniae isolate 209735 in presence of BPL
# Klebsiella pneumoniae [25] = assay: Antibacterial activity against KPC-2 producing Klebsiella pneumoniae isolate 212232 after 18 hrs by CLSI broth microdilution method; conditions: isolate 212232, 18 h
# Klebsiella pneumoniae [26] = assay: Antibacterial activity against KPC-2 producing Klebsiella pneumoniae isolate 212232 after 18 hrs in presence of BPL by CLSI broth microdilution method; conditions: isolate 212232, 18 h; outline: as §1
# Klebsiella pneumoniae [27] = assay: Selectivity index, ratio of MIC for against KPC-2 producing Klebsiella pneumoniae isolate 212232 to MIC for against KPC-2 producing Klebsiella pneumoniae isolate 212232 in presence of BPL
# Klebsiella pneumoniae [28] = assay: Antibacterial activity against KPC-2 producing Klebsiella pneumoniae isolate 212229 after 18 hrs by CLSI broth microdilution method; conditions: isolate 212229, 18 h
# Klebsiella pneumoniae [29] = assay: Antibacterial activity against KPC-2 producing Klebsiella pneumoniae isolate 212229 after 18 hrs in presence of BPL by CLSI broth microdilution method; conditions: isolate 212229, 18 h; outline: as §1
# Klebsiella pneumoniae [30] = assay: Selectivity index, ratio of MIC for against KPC-2 producing Klebsiella pneumoniae isolate 212229 to MIC for against KPC-2 producing Klebsiella pneumoniae isolate 212229 in presence of BPL
# Pseudomonas aeruginosa [31] = assay: Antibacterial activity against IMP-4 producing Pseudomonas aeruginosa isolate 212886 after 18 hrs by CLSI broth microdilution method; conditions: isolate 212886, 18 h
# Pseudomonas aeruginosa [32] = assay: Antibacterial activity against IMP-4 producing Pseudomonas aeruginosa isolate 212886 after 18 hrs in presence of BPL by CLSI broth microdilution method; conditions: isolate 212886, 18 h; outline: as §1
# Pseudomonas aeruginosa [33] = assay: Selectivity index, ratio of MIC for against IMP-4 producing Pseudomonas aeruginosa isolate 212886 to MIC for against IMP-4 producing Pseudomonas aeruginosa isolate 212886 in presence of BPL
# Pseudomonas aeruginosa [34] = assay: Antibacterial activity against IMP-4 producing Pseudomonas aeruginosa isolate 209471 after 18 hrs by CLSI broth microdilution method; conditions: isolate 209471, 18 h
# Pseudomonas aeruginosa [35] = assay: Antibacterial activity against IMP-4 producing Pseudomonas aeruginosa isolate 209471 after 18 hrs in presence of BPL by CLSI broth microdilution method; conditions: isolate 209471, 18 h; outline: as §1
# Pseudomonas aeruginosa [36] = assay: Selectivity index, ratio of MIC for against IMP-4 producing Pseudomonas aeruginosa isolate 209471 to MIC for against IMP-4 producing Pseudomonas aeruginosa isolate 209471 in presence of BPL
# Pseudomonas aeruginosa [37] = assay: Antibacterial activity against IMP-4 producing Pseudomonas aeruginosa isolate 208247 after 18 hrs by CLSI broth microdilution method; conditions: isolate 208247, 18 h
# Pseudomonas aeruginosa [38] = assay: Antibacterial activity against IMP-4 producing Pseudomonas aeruginosa isolate 208247 after 18 hrs in presence of BPL by CLSI broth microdilution method; conditions: isolate 208247, 18 h; outline: as §1
# Pseudomonas aeruginosa [39] = assay: Selectivity index, ratio of MIC for against IMP-4 producing Pseudomonas aeruginosa isolate 208247 to MIC for against IMP-4 producing Pseudomonas aeruginosa isolate 208247 in presence of BPL
# Pseudomonas aeruginosa [40] = assay: Antibacterial activity against IMP-4 producing Pseudomonas aeruginosa isolate 209321 after 18 hrs by CLSI broth microdilution method; conditions: isolate 209321, 18 h
# Pseudomonas aeruginosa [41] = assay: Antibacterial activity against IMP-4 producing Pseudomonas aeruginosa isolate 209321 after 18 hrs in presence of BPL by CLSI broth microdilution method; conditions: isolate 209321, 18 h; outline: as §1
# Pseudomonas aeruginosa [42] = assay: Selectivity index, ratio of MIC for against IMP-4 producing Pseudomonas aeruginosa isolate 209321 to MIC for against IMP-4 producing Pseudomonas aeruginosa isolate 209321 in presence of BPL
# Pseudomonas aeruginosa [43] = assay: Antibacterial activity against IMP-4 producing Pseudomonas aeruginosa isolate 207272 after 18 hrs by CLSI broth microdilution method; conditions: isolate 207272, 18 h
# Pseudomonas aeruginosa [44] = assay: Antibacterial activity against IMP-4 producing Pseudomonas aeruginosa isolate 207272 after 18 hrs in presence of BPL by CLSI broth microdilution method; conditions: isolate 207272, 18 h; outline: as §1
# Pseudomonas aeruginosa [45] = assay: Selectivity index, ratio of MIC for against IMP-4 producing Pseudomonas aeruginosa isolate 207272 to MIC for against IMP-4 producing Pseudomonas aeruginosa isolate 207272 in presence of BPL
smiles,measurement,setting,value
CC(C)C(O/N=C(\C(=O)N[C@@H]1C(=O)N(S(=O)(=O)O)[C@@H]1COC(=O)C1CN(C(=O)c2ccc(O)c(O)c2Cl)C1)c1csc(N)n1)c1cc(=O)c(O)cn1O (stereo not given in full),MIC,Escherichia coli [1],16 µg/mL
same,Selectivity Index,Escherichia coli [2],8
same,MIC,Escherichia coli [3],> 64 µg/mL
same,MIC,Escherichia coli [4],16 µg/mL
same,MIC,Escherichia coli [5],2 µg/mL
same,MIC,Escherichia coli [6],64 µg/mL
same,Selectivity Index,Escherichia coli [7],1 - 8
same,MIC,Escherichia coli [8],16 µg/mL
same,Selectivity Index,Escherichia coli [9],1
same,MIC,Escherichia coli [10],16 µg/mL
same,MIC,Escherichia coli [11],8 µg/mL
same,Selectivity Index,Escherichia coli [12],2
same,MIC,Escherichia coli [13],8 µg/mL
same,MIC,Escherichia coli [14],4 µg/mL
same,Selectivity Index,Escherichia coli [15],2
same,MIC,Klebsiella pneumoniae [16],> 64 µg/mL
same,MIC,Klebsiella pneumoniae [17],8 µg/mL
same,Selectivity Index,Klebsiella pneumoniae [18],>8
same,MIC,Klebsiella pneumoniae [19],> 64 µg/mL
same,MIC,Klebsiella pneumoniae [20],8 µg/mL
same,Selectivity Index,Klebsiella pneumoniae [21],>8
same,MIC,Klebsiella pneumoniae [22],> 64 µg/mL
same,MIC,Klebsiella pneumoniae [23],8 µg/mL
same,Selectivity Index,Klebsiella pneumoniae [24],>8
same,MIC,Klebsiella pneumoniae [25],> 64 µg/mL
same,MIC,Klebsiella pneumoniae [26],4 µg/mL
same,Selectivity Index,Klebsiella pneumoniae [27],>16
same,MIC,Klebsiella pneumoniae [28],> 64 µg/mL
same,MIC,Klebsiella pneumoniae [29],8 µg/mL
same,Selectivity Index,Klebsiella pneumoniae [30],>8
same,MIC,Pseudomonas aeruginosa [31],> 64 µg/mL
same,MIC,Pseudomonas aeruginosa [32],> 64 µg/mL
same,Selectivity Index,Pseudomonas aeruginosa [33],1 - 2
same,MIC,Pseudomonas aeruginosa [34],64 µg/mL
same,MIC,Pseudomonas aeruginosa [35],32 µg/mL
same,Selectivity Index,Pseudomonas aeruginosa [36],2
same,MIC,Pseudomonas aeruginosa [37],32 µg/mL
same,MIC,Pseudomonas aeruginosa [38],32 µg/mL
same,Selectivity Index,Pseudomonas aeruginosa [39],1
same,MIC,Pseudomonas aeruginosa [40],64 µg/mL
same,MIC,Pseudomonas aeruginosa [41],32 µg/mL
same,Selectivity Index,Pseudomonas aeruginosa [42],2
same,MIC,Pseudomonas aeruginosa [43],32 µg/mL
same,MIC,Pseudomonas aeruginosa [44],16 µg/mL
same,Selectivity Index,Pseudomonas aeruginosa [45],2
COC[C@@H]1[C@H](NC(=O)/C(=N\OC(c2cc(=O)c(O)cn2O)C(C)C)c2csc(N)n2)C(=O)N1S(=O)(=O)O (stereo not given in full),MIC,Escherichia coli [1],1 µg/mL
same,Selectivity Index,Escherichia coli [2],2
same,MIC,Escherichia coli [3],0.5 µg/mL
same,MIC,Escherichia coli [4],0.5 µg/mL
same,MIC,Escherichia coli [5],0.25 µg/mL
same,MIC,Escherichia coli [6],0.5 µg/mL
same,Selectivity Index,Escherichia coli [7],1
same,MIC,Escherichia coli [8],0.25 µg/mL
same,Selectivity Index,Escherichia coli [9],4
same,MIC,Escherichia coli [10],0.5 µg/mL
same,MIC,Escherichia coli [11],0.125 µg/mL
same,Selectivity Index,Escherichia coli [12],4
same,MIC,Escherichia coli [13],0.5 µg/mL
same,MIC,Escherichia coli [14],0.25 µg/mL
same,Selectivity Index,Escherichia coli [15],2
same,MIC,Klebsiella pneumoniae [16],0.5 µg/mL
same,MIC,Klebsiella pneumoniae [17],0.25 µg/mL
same,Selectivity Index,Klebsiella pneumoniae [18],2
same,MIC,Klebsiella pneumoniae [19],4 µg/mL
same,MIC,Klebsiella pneumoniae [20],1 µg/mL
same,Selectivity Index,Klebsiella pneumoniae [21],4
same,MIC,Klebsiella pneumoniae [22],16 µg/mL
same,MIC,Klebsiella pneumoniae [23],4 µg/mL
same,Selectivity Index,Klebsiella pneumoniae [24],4
same,MIC,Klebsiella pneumoniae [25],4 µg/mL
same,MIC,Klebsiella pneumoniae [26],0.5 µg/mL
same,Selectivity Index,Klebsiella pneumoniae [27],8
same,MIC,Klebsiella pneumoniae [28],0.5 µg/mL
same,MIC,Klebsiella pneumoniae [29],0.125 µg/mL
same,Selectivity Index,Klebsiella pneumoniae [30],4
same,MIC,Pseudomonas aeruginosa [31],16 µg/mL
same,MIC,Pseudomonas aeruginosa [32],16 µg/mL
same,Selectivity Index,Pseudomonas aeruginosa [33],1
same,MIC,Pseudomonas aeruginosa [34],16 µg/mL
same,MIC,Pseudomonas aeruginosa [35],8 µg/mL
same,Selectivity Index,Pseudomonas aeruginosa [36],2
same,MIC,Pseudomonas aeruginosa [37],8 µg/mL
same,MIC,Pseudomonas aeruginosa [38],8 µg/mL
same,Selectivity Index,Pseudomonas aeruginosa [39],1
same,MIC,Pseudomonas aeruginosa [40],16 µg/mL
same,MIC,Pseudomonas aeruginosa [41],16 µg/mL
same,Selectivity Index,Pseudomonas aeruginosa [42],1
same,MIC,Pseudomonas aeruginosa [43],8 µg/mL
same,MIC,Pseudomonas aeruginosa [44],8 µg/mL
same,Selectivity Index,Pseudomonas aeruginosa [45],1
